Measured values as given in the array DNA melting data of Ke et al. (doi:10.1101/2024.01.08.574731).

What was measured:
[1] = folding enthalpy; higher = less favourable; fluorescence melt of hairpins on a sequencing array, two-state fit; conditions: sodium 0.088 M
Summary of the method: (§1)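 Cy3 signals were normalised both to pre-quench Cy3 and to control constructs. They came from library hairpins carrying annealed Cy3 and quencher oligos on a sequenced MiSeq flow cell, imaged in 50 mM Na-HEPES pH 8.0, 25 mM NaCl, in 2.5 °C steps up to 60 °C. Bootstrapped two-state fits gave melting temperature and folding enthalpy, and four replicates were combined by inverse variance. Fitted temperatures were then raised by 9.35 °C to match UV melts.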

[2] = melting temperature; fluorescence melt of hairpins on a sequencing array, two-state fit, raised by 9.35 °C to match UV melts; conditions: sodium 0.088 M
Summary of the method: as §1

| Sequence | folding enthalpy [1] [kcal/mol] | Tm [2] [°C] |
| --- | --- | --- |
| GTATTTGGAAACAAATGC (.(((((....))))).) | -28.4 | 39.9 |
| GTATTTGGAAACAGATAC ((((.((....)).)))) | -24.7 | 32.4 |
| GTCAAACCGAAAGGTGAC (((..(((....)))))) | -21.3 | 45.4 |
| GTCAAACGAAAGTTGAC (((.(((....)))))) | -26.5 | 49.7 |
| GTCAACGAAAGTTCGGAC ((((((....)))..))) | -14 | 30.5 |
| GTCAACGAAAGTTGAGAC ((((((....)))..))) | -12.2 | 43.3 |
| GTCAACGAAAGTTTCGAC ((((((....)))..))) | -14.3 | 26.6 |
| GTCAACGCGAAAGCGGAC (((..(((....)))))) | -15.3 | 42 |
| GTCAACGGAAACGTCGAC (((.(((....))).))) | -33 | 44.4 |
| GTCAAGAAATTGAC (((((....))))) | -21.6 | 40.8 |
| GTCAAGCCGAAAGGCGAC (((..(((....)))))) | -12.2 | 45.1 |
| GTCAAGGGAAACCTCGAC (((.(((....))).))) | -19.1 | 37.5 |
| GTCAAGGGAAACTTTGAC (((((.(....).))))) | -26.4 | 40.3 |
| GTCACAGCGAAAGCTGAC (((..(((....)))))) | -10.4 | 34.2 |
| GTCACAGGAAACTGTAAC ((.((((....)))).)) | -17.3 | 30.9 |
| GTCACCACGAAAGTGGAC (((..(((....)))))) | -7.89 | 31.1 |
| GTCACCGAAAGGTAGAC ((((((....))).))) | -18.9 | 51 |
| GTCACCGAAAGGTAGGAC ((((((....)))..))) | -17.2 | 37.4 |
| GTCACCGAAAGGTGAGAC ((((((....)))..))) | -10.3 | 48 |
| GTCACCGAAAGGTGCGAC ((((((....)))..))) | -13 | 58.5 |
| GTCACCGAAAGGTTCGAC ((((((....)))..))) | -14.9 | 30.3 |
| GTCACCGAAAGGTTGAC ((((((....))).))) | -27 | 51.4 |
| GTCACCGGAAACGGTGGC (.(((((....))))).) | -29.4 | 63.5 |

| Sequence | folding enthalpy [1] [kcal/mol] | Tm [2] [°C] |
| --- | --- | --- |
| GTCACGCGAAAGCGCGAC (((.(((....))).))) | -29.6 | 58.9 |
| GTCACGGAAACGTGAC ((((((....)))))) | -34.4 | 69.2 |
| GTCACGGGAAACCGCGAC (((.(((....))).))) | -30.4 | 50.8 |
| GTCACGTCGAAAGACGAC (((..(((....)))))) | -9.85 | 32.1 |
| GTCACTCCGAAAGGAGAC (((..(((....)))))) | -8.95 | 31.6 |
| GTCACTTCGAAAGAAGAC (((..(((....)))))) | -8.67 | 26.7 |
| GTCAGAGGAAACCCTGAC (((((.(....).))))) | -32.4 | 43.8 |
| GTCAGAGGAAACTCCAAC ((..(((....)))..)) | -4.46 | 17.2 |
| GTCAGCACGAAAGTGGAC (((..(((....)))))) | -18 | 37.6 |
| GTCAGCGAAAGCTCGAC ((((((....))).))) | -19.8 | 48 |
| GTCAGCGAAAGCTCTGAC ((((((....)))..))) | -18.5 | 37.3 |
| GTCAGCGAAAGCTGAGAC ((((((....)))..))) | -8.85 | 49 |
| GTCAGCGAAAGCTTGAC ((((((....))).))) | -25.6 | 49.9 |
| GTCAGCGCGAAAGCGGAC (((..(((....)))))) | -15.6 | 46.6 |
| GTCAGCGGAAACGCTGGC (.(((((....))))).) | -24.6 | 63.7 |
| GTCAGGGGAAACCCTGAC (((((((....))))))) | -41.9 | 65.1 |
| GTCAGGTCGAAAGACGAC (((..(((....)))))) | -16.8 | 43.1 |
| GTCAGTACGAAAGTAGAC (((..(((....)))))) | -17.2 | 31 |
| GTCAGTGGAAACACTAAC ((.((((....)))).)) | -17.4 | 30.9 |
| GTCAGTGGAAACATTGGC (.((.((....)).)).) | -26.2 | 30.6 |
| GTCATACCGAAAGGTGAC (((..(((....)))))) | -19 | 43 |
| GTCATACGAAAGTAAGAC (((.(((....))).))) | -25.6 | 43.5 |
| GTCATACGAAAGTAGAC (((.(((....)))))) | -28.2 | 42.4 |

| Sequence | folding enthalpy [1] [kcal/mol] | Tm [2] [°C] |
| --- | --- | --- |
| GTCATAGGAAACTATGGC (.(((((....))))).) | -29.1 | 44.6 |
| GTCATCCGAAAGGAGGAC (((.(((....))).))) | -36.3 | 58.6 |
| GTCATCGAAAGATAAGAC ((((((....)))..))) | -21 | 31.6 |
| GTCATCGAAAGATACGAC ((((((....)))..))) | -20.9 | 35 |
| GTCATCGAAAGATATGAC ((((((....)))..))) | -20 | 34.6 |
| GTCATCGAAAGATTCGAC ((((((....)))..))) | -12.3 | 25.8 |
| GTCATCGCGAAAGCGGAC (((..(((....)))))) | -11.1 | 39.9 |
| GTCATCGGAAACAATGAC (((((.(....).))))) | -28 | 36.1 |
| GTCATCGGAAACGATAAC ((.((((....)))).)) | -19.7 | 32.2 |
| GTCATGACGAAAGTCGAC (((..(((....)))))) | -14.9 | 38.6 |
| GTCATGCGAAAGCAGAC (((.(((....)))))) | -22.4 | 49.8 |
| GTCATTCGAAAGAAAGAC (((.(((....))).))) | -30.6 | 38.4 |
| GTCCAACGAAAGTTCGAC (((.(((....))).))) | -27 | 35.9 |
| GTCCAAGCGAAAGCTGAC (((..(((....)))))) | -14.4 | 41.4 |
| GTCCACACGAAAGTGGAC (((..(((....)))))) | -29.9 | 56.3 |
| GTCCACCCGAAAGGGGAC (((..(((....)))))) | -18.5 | 47 |
| GTCCACCGAAAGGTTGAC (((.(((....))).))) | -29.6 | 49.3 |
| GTCCACGAAAGTGAGAC ((((((....))).))) | -23.8 | 52.2 |
| GTCCACGAAAGTGATGAC ((((((....)))..))) | -14.8 | 39.4 |
| GTCCACGAAAGTGGAGAC ((((((....)))..))) | -9.62 | 48.7 |
| GTCCACGAAAGTGGCGAC ((((((....)))..))) | -13.4 | 58.8 |
| GTCCACGAAAGTGTCGAC ((((((....)))..))) | -14 | 33.8 |
